Experimental data taken from publication PMC6500982 (Cancer Science, 2019).

Experiment: Safety and tolerability
Assay type: in vivo, human
In short: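 Patients (enrolled January 2015–February 2016) received oral test compound in four cohorts: 160, 320 or 480 mg QD, or 300 mg BID. Dosing continued until progression, unacceptable AEs or consent withdrawal. AEs were graded by CTCAE v4.0, alongside laboratory tests, vital signs and ECGs. The safety population was all patients receiving ≥1 dose.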

[1] = Japanese patients with B‐cell NHL and CLL

For CC#CC(=O)N1CC[C@@H](n2c(=O)n(-c3ccc(Oc4ccccc4)cc3)c3c(N)ncnc32)C1 [tirabrutinib], the “Myalgia, Any grade” value (320 mg QD N = 3) was 0 n (%), the “Myalgia, Grade ≥3” value (320 mg QD N = 3) was 0 n (%) and the “Nasopharyngitis, Any grade” value (320 mg QD N = 3) was 0 n (%). The “Nasopharyngitis, Grade ≥3” value (320 mg QD N = 3) was 0 n (%), the “Nausea, Any grade” value (320 mg QD N = 3) was 0 n (%) and the “Nausea, Grade ≥3” value (320 mg QD N = 3) was 0 n (%). For the same compound, the “Neutropenia, Any grade” value (320 mg QD N = 3) was 2 (66.7) n (%), the “Neutropenia, Grade ≥3” value (320 mg QD N = 3) was 2 (66.7) n (%) and the “Pharyngitis, Any grade” value (320 mg QD N = 3) was 0 n (%). For the same compound, the “Pharyngitis, Grade ≥3” value (320 mg QD N = 3) was 0 n (%), the “Pyrexia, Any grade” value (320 mg QD N = 3) was 0 n (%) and the “Pyrexia, Grade ≥3” value (320 mg QD N = 3) was 0 n (%). For the same compound, the “Rash, Any grade” value (320 mg QD N = 3) was 2 (66.7) n (%), the “Rash, Grade ≥3” value (320 mg QD N = 3) was 0 n (%) and the “Thrombocytopenia, Any grade” value (320 mg QD N = 3) was 1 (33.3) n (%). For the same compound, the “Thrombocytopenia, Grade ≥3” value (320 mg QD N = 3) was 0 n (%), the “Upper respiratory tract inflammation, Any grade” value (320 mg QD N = 3) was 1 (33.3) n (%) and the “Upper respiratory tract inflammation, Grade ≥3” value (320 mg QD N = 3) was 0 n (%). For the same compound, the “Vomiting, Any grade” value (320 mg QD N = 3) was 1 (33.3) n (%), the “Vomiting, Grade ≥3” value (320 mg QD N = 3) was 0 n (%) and the “All AEs, Any grade” value (480 mg QD N = 4) was 4 (100.0) n (%). For the same compound, the “All AEs, Grade ≥3” value (480 mg QD N = 4) was 2 (50.0) n (%), the “Anemia, Any grade” value (480 mg QD N = 4) was 2 (50.0) n (%) and the “Anemia, Grade ≥3” value (480 mg QD N = 4) was 1 (25.0) n (%). For the same compound, the “Arthralgia, Any grade” value (480 mg QD N = 4) was 0 n (%), the “Arthralgia, Grade ≥3” value (480 mg QD N = 4) was 0 n (%) and the “Aspartate aminotransferase increased, Any grade” value (480 mg QD N = 4) was 1 (25.0) n (%). The “Aspartate aminotransferase increased, Grade ≥3” value (480 mg QD N = 4) was 0 n (%), the “Constipation, Any grade” value (480 mg QD N = 4) was 1 (25.0) n (%) and the “Constipation, Grade ≥3” value (480 mg QD N = 4) was 0 n (%). For the same compound, the “Cystitis, Any grade” value (480 mg QD N = 4) was 0 n (%), the “Cystitis, Grade ≥3” value (480 mg QD N = 4) was 0 n (%) and the “Diarrhea, Any grade” value (480 mg QD N = 4) was 0 n (%). The “Diarrhea, Grade ≥3” value (480 mg QD N = 4) was 0 n (%), the “Dysgeusia, Any grade” value (480 mg QD N = 4) was 1 (25.0) n (%) and the “Dysgeusia, Grade ≥3” value (480 mg QD N = 4) was 0 n (%). The “Gamma‐glutamyltransferase increased, Any grade” value (480 mg QD N = 4) was 0 n (%), the “Gamma‐glutamyltransferase increased, Grade ≥3” value (480 mg QD N = 4) was 0 n (%) and the “Headache, Any grade” value (480 mg QD N = 4) was 0 n (%). The “Headache, Grade ≥3” value (480 mg QD N = 4) was 0 n (%), the “Hypokalemia, Any grade” value (480 mg QD N = 4) was 2 (50.0) n (%) and the “Hypokalemia, Grade ≥3” value (480 mg QD N = 4) was 0 n (%). For the same compound, the “Hypophosphatemia, Any grade” value (480 mg QD N = 4) was 2 (50.0) n (%), the “Hypophosphatemia, Grade ≥3” value (480 mg QD N = 4) was 1 (25.0) n (%) and the “Insomnia, Any grade” value (480 mg QD N = 4) was 0 n (%). The “Insomnia, Grade ≥3” value (480 mg QD N = 4) was 0 n (%), the “Leukopenia, Any grade” value (480 mg QD N = 4) was 0 n (%) and the “Leukopenia, Grade ≥3” value (480 mg QD N = 4) was 0 n (%). The “Lymphopenia, Any grade” value (480 mg QD N = 4) was 1 (25.0) n (%), the “Lymphopenia, Grade ≥3” value (480 mg QD N = 4) was 0 n (%) and the “Malaise, Any grade” value (480 mg QD N = 4) was 1 (25.0) n (%). For the same compound, the “Malaise, Grade ≥3” value (480 mg QD N = 4) was 0 n (%), the “Myalgia, Any grade” value (480 mg QD N = 4) was 0 n (%) and the “Myalgia, Grade ≥3” value (480 mg QD N = 4) was 0 n (%). The “Nasopharyngitis, Any grade” value (480 mg QD N = 4) was 0 n (%), the “Nasopharyngitis, Grade ≥3” value (480 mg QD N = 4) was 0 n (%) and the “Nausea, Any grade” value (480 mg QD N = 4) was 1 (25.0) n (%). For the same compound, the “Nausea, Grade ≥3” value (480 mg QD N = 4) was 0 n (%), the “Neutropenia, Any grade” value (480 mg QD N = 4) was 1 (25.0) n (%) and the “Neutropenia, Grade ≥3” value (480 mg QD N = 4) was 1 (25.0) n (%). For the same compound, the “Pharyngitis, Any grade” value (480 mg QD N = 4) was 0 n (%), the “Pharyngitis, Grade ≥3” value (480 mg QD N = 4) was 0 n (%) and the “Pyrexia, Any grade” value (480 mg QD N = 4) was 0 n (%). For the same compound, the “Pyrexia, Grade ≥3” value (480 mg QD N = 4) was 0 n (%), the “Rash, Any grade” value (480 mg QD N = 4) was 2 (50.0) n (%) and the “Rash, Grade ≥3” value (480 mg QD N = 4) was 0 n (%). The “Thrombocytopenia, Any grade” value (480 mg QD N = 4) was 1 (25.0) n (%), the “Thrombocytopenia, Grade ≥3” value (480 mg QD N = 4) was 0 n (%) and the “Upper respiratory tract inflammation, Any grade” value (480 mg QD N = 4) was 0 n (%). For the same compound, the “Upper respiratory tract inflammation, Grade ≥3” value (480 mg QD N = 4) was 0 n (%), the “Vomiting, Any grade” value (480 mg QD N = 4) was 2 (50.0) n (%) and the “Vomiting, Grade ≥3” value (480 mg QD N = 4) was 0 n (%). For the same compound, the “Patients with DLT (grade 3 pneumonitis)” value (Cohort 4 (300 mg BID), WM patient) was 1 patient, the Tolerability [1] was “well tolerated” and the “Tolerability confirmed up to (dose)” value [1] was “up to 300 mg BID”. The Tolerability (Japanese patients with B‐cell NHL and CLL, listed as Tirabrutinib) was “generally well tolerated”, the “Serious AEs reported as study drug‐related” value (Mallory‐Weiss syndrome, de novo reactivation of HBV, acute myeloid leukemia, pneumonitis (1 patient each)) was 4 and the “All AEs, Any grade” value (Total (all cohorts) N = 17) was 17 (100.0) n (%). The “All AEs, Grade ≥3” value (Total (all cohorts) N = 17) was 8 (47.1) n (%), the “Anemia, Any grade” value (Total (all cohorts) N = 17) was 3 (17.6) n (%) and the “Anemia, Grade ≥3” value (Total (all cohorts) N = 17) was 2 (11.8) n (%). For the same compound, the “Arthralgia, Any grade” value (Total (all cohorts) N = 17) was 3 (17.6) n (%), the “Arthralgia, Grade ≥3” value (Total (all cohorts) N = 17) was 0 n (%) and the “Aspartate aminotransferase increased, Any grade” value (Total (all cohorts) N = 17) was 2 (11.8) n (%). The “Aspartate aminotransferase increased, Grade ≥3” value (Total (all cohorts) N = 17) was 0 n (%), the “Constipation, Any grade” value (Total (all cohorts) N = 17) was 3 (17.6) n (%) and the “Constipation, Grade ≥3” value (Total (all cohorts) N = 17) was 0 n (%). The “Cystitis, Any grade” value (Total (all cohorts) N = 17) was 2 (11.8) n (%), the “Cystitis, Grade ≥3” value (Total (all cohorts) N = 17) was 0 n (%) and the “Diarrhea, Any grade” value (Total (all cohorts) N = 17) was 3 (17.6) n (%). The “Diarrhea, Grade ≥3” value (Total (all cohorts) N = 17) was 0 n (%), the “Dysgeusia, Any grade” value (Total (all cohorts) N = 17) was 2 (11.8) n (%) and the “Dysgeusia, Grade ≥3” value (Total (all cohorts) N = 17) was 0 n (%). For the same compound, the “Gamma‐glutamyltransferase increased, Any grade” value (Total (all cohorts) N = 17) was 2 (11.8) n (%), the “Gamma‐glutamyltransferase increased, Grade ≥3” value (Total (all cohorts) N = 17) was 0 n (%) and the “Headache, Any grade” value (Total (all cohorts) N = 17) was 2 (11.8) n (%). The “Headache, Grade ≥3” value (Total (all cohorts) N = 17) was 0 n (%), the “Hypokalemia, Any grade” value (Total (all cohorts) N = 17) was 2 (11.8) n (%) and the “Hypokalemia, Grade ≥3” value (Total (all cohorts) N = 17) was 0 n (%). For the same compound, the “Hypophosphatemia, Any grade” value (Total (all cohorts) N = 17) was 2 (11.8) n (%), the “Hypophosphatemia, Grade ≥3” value (Total (all cohorts) N = 17) was 1 (5.9) n (%) and the “Insomnia, Any grade” value (Total (all cohorts) N = 17) was 3 (17.6) n (%). The “Insomnia, Grade ≥3” value (Total (all cohorts) N = 17) was 0 n (%), the “Leukopenia, Any grade” value (Total (all cohorts) N = 17) was 2 (11.8) n (%) and the “Leukopenia, Grade ≥3” value (Total (all cohorts) N = 17) was 2 (11.8) n (%). For the same compound, the “Lymphopenia, Any grade” value (Total (all cohorts) N = 17) was 2 (11.8) n (%), the “Lymphopenia, Grade ≥3” value (Total (all cohorts) N = 17) was 1 (5.9) n (%) and the “Malaise, Any grade” value (Total (all cohorts) N = 17) was 3 (17.6) n (%). The “Malaise, Grade ≥3” value (Total (all cohorts) N = 17) was 0 n (%), the “Myalgia, Any grade” value (Total (all cohorts) N = 17) was 2 (11.8) n (%) and the “Myalgia, Grade ≥3” value (Total (all cohorts) N = 17) was 0 n (%). The “Nasopharyngitis, Any grade” value (Total (all cohorts) N = 17) was 2 (11.8) n (%), the “Nasopharyngitis, Grade ≥3” value (Total (all cohorts) N = 17) was 0 n (%) and the “Nausea, Any grade” value (Total (all cohorts) N = 17) was 3 (17.6) n (%). For the same compound, the “Nausea, Grade ≥3” value (Total (all cohorts) N = 17) was 0 n (%), the “Neutropenia, Any grade” value (Total (all cohorts) N = 17) was 4 (23.5) n (%) and the “Neutropenia, Grade ≥3” value (Total (all cohorts) N = 17) was 4 (23.5) n (%). The “Pharyngitis, Any grade” value (Total (all cohorts) N = 17) was 2 (11.8) n (%), the “Pharyngitis, Grade ≥3” value (Total (all cohorts) N = 17) was 0 n (%) and the “Pyrexia, Any grade” value (Total (all cohorts) N = 17) was 2 (11.8) n (%). For the same compound, the “Pyrexia, Grade ≥3” value (Total (all cohorts) N = 17) was 0 n (%), the “Rash, Any grade” value (Total (all cohorts) N = 17) was 6 (35.3) n (%) and the “Rash, Grade ≥3” value (Total (all cohorts) N = 17) was 0 n (%). For the same compound, the “Thrombocytopenia, Any grade” value (Total (all cohorts) N = 17) was 2 (11.8) n (%), the “Thrombocytopenia, Grade ≥3” value (Total (all cohorts) N = 17) was 0 n (%) and the “Upper respiratory tract inflammation, Any grade” value (Total (all cohorts) N = 17) was 2 (11.8) n (%). For the same compound, the “Upper respiratory tract inflammation, Grade ≥3” value (Total (all cohorts) N = 17) was 0 n (%), the “Vomiting, Any grade” value (Total (all cohorts) N = 17) was 5 (29.4) n (%) and the “Vomiting, Grade ≥3” value (Total (all cohorts) N = 17) was 0 n (%). For the same compound, the “Tirabrutinib‐induced lymphocytosis” value (all patients) was “no tirabrutinib‐induced lymphocytosis observed”, the “Anemia, grade ≥3 (grade 3 or 4)” value (all patients N = 17) was 11.8% and the “Leukopenia, grade ≥3 (grade 3 or 4)” value (all patients N = 17) was 11.8%. The “Neutropenia, grade ≥3 (grade 3 or 4)” value (all patients N = 17) was 23.5%, the “Patients who developed grade ≥3 AEs” value (all patients N = 17) was 47.1% and the “Patients with serious AEs” value (all patients N = 17) was 7 patients. The “Maximum tolerated dose (MTD)” value (cohorts 160, 320, 480 mg QD and 300 mg BID) was “not reached”.
